Assay [1] addresses T1, Sterol O-acyltransferase 2 (Homo sapiens, UniProt O75908).
T1 sequence (O75908 whole entry): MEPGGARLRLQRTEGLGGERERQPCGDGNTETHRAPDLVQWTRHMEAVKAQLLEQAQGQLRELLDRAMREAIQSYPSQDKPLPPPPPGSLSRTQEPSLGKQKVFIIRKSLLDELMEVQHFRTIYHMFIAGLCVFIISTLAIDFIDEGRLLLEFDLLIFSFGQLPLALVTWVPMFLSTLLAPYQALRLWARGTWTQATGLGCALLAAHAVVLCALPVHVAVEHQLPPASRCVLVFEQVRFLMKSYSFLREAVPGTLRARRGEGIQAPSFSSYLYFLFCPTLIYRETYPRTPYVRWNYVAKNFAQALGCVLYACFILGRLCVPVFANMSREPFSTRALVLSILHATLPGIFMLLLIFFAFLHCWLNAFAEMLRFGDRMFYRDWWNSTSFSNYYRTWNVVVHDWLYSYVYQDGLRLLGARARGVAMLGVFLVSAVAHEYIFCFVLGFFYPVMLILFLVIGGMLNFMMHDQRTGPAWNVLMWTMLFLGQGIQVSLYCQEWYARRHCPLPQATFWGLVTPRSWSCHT
Briefly: Inhibitory activity against human Acyl-CoA:cholesterol acyltransferase-2.

The species entered for assay [2] is Homo sapiens. Briefly: Antioxidant activity against copper mediated low-density lipoproteins (LDL) oxidation. In kind it is functional. In short, it runs like this:
(§1)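 Test compounds at final 1 µg/mL. Oxidation read as TBARS, expressed as nmol MDA/mg LDL and % inhibition against LDL + CuSO4 alone. Electromobility was also compared on 0.7% agarose gel.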

For assay [3], the species on record is Homo sapiens. Nature of the assay: Antioxidant activity was determined by measuring the produced thiobarbituric acid reactive substance. In kind it is functional. The method, boiled down:
as §1

The target in assay [4] is T2, Sterol O-acyltransferase 2 (Homo sapiens) (UniProt O75908).
T2 sequence (whole entry): T1 sequence (O75908 whole entry)
Nature of the assay: Inhibitory activity against human Acyl-CoA:cholesterol acyltransferase-2 at 30 ug/mL.

Assay [5] is filed under the species Oryctolagus cuniculus. Nature of the assay: Compound inhibited the rHDL-particle rearrangement under presence of LDL at 37 degree C. In kind it is functional. The method, boiled down: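 rHDL particles (98 Å, 2 mg/mL preparation) were incubated at 37 °C for 24 h with human LDL (4 mg/mL preparation) and compound. Products were run on native 8–25% polyacrylamide gradient gel and stained with Coomassie to compare particle size.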

This note sets out measurements from ChEMBL document CHEMBL1137834, “Synthesis of cinnamic acid derivatives and their inhibitory effects on LDL-oxidation, acyl-CoA:cholesterol acyltransferase-1 and -2 activity, and decrease of HDL-particle size” (Bioorg Med Chem Lett, 2004).

As to `O=C(CCc1ccc(O)c(O)c1)N[C@@H](CC(=O)OCc1ccccc1)C(=O)OCc1ccccc1`, the IC50 (in general, the midpoint of a concentration-inhibition curve) in assay [1] was determined as 81 µM; in assay [2], 3 µM. Further, the Activity in assay [3] is reported as 32.1 nmol of MDA/mg of LDL. The inhibition (as a rule, the percentage by which the read-out fell short of the control) in assay [4] is over 70%.

Take `COC(=O)[C@H](C)NC(=O)/C=C/c1ccc(O)c(O)c1`: the Activity in assay [3] is 91.5 nmol of MDA/mg of LDL. The molecule further showed an inhibition in assay [4] of 0%.

On to `CC(C)(Sc1cc(C(C)(C)C)c(O)c(C(C)(C)C)c1)Sc1cc(C(C)(C)C)c(O)c(C(C)(C)C)c1` [PROBUCOL], for which the Activity in assay [3] was 263.1 nmol of MDA/mg of LDL.

Regarding `COC(=O)[C@H](Cc1ccccc1)NC(=O)/C=C/c1ccc(O)cc1`, the IC50 in assay [2] worked out at 52 µM. Also, in assay [3], the Activity was 269 nmol of MDA/mg of LDL. In addition, in assay [5], the Inhibition was 307 µM. The inhibition in assay [4] was over 70%.
